Assay results: ChEMBL document CHEMBL6083224, “A novel aurone RNA CAG binder inhibits the huntingtin RNA-protein interaction” (RSC Med Chem, 2024)
The source made the active and inactive calls. No cut-off for these calls is given here.

Tests used:
Type in all cases: nucleic-acid assay
CAG repeat expansion [1] = experiment: Binding affinity to HTT exon 1 (CAG)51 repeat RNA (unknown origin) assessed as reduction in human MID1 binding to HTT exon 1 (CAG)51 repeat RNA at 100 uM by Western blot analysis
Method in brief: (§1)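 Biotinylated RNA was folded in 10 mM Tris pH 7, 100 mM KCl, 10 mM MgCl₂ (72 °C for 10 min, then cooled to room temperature). 80 pmol of RNA was loaded onto streptavidin-agarose beads in buffer D for 30 min at room temperature. HEK293T protein extract was bound overnight at 4 °C. After washes, bound proteins were eluted at 95 °C for 10 min, and MID1 was detected by anti-MID1 western blot.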

CAG repeat expansion [2] = experiment: Binding affinity to CAG (5-GCAGCAGCUUCGGCAGCAGC-3) repeat RNA (unknown origin) by spectrophotometric analysis
Method in brief: (§2)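 The compound was titrated with RNA, and electronic absorption spectra were recorded on a two-beam UV-vis spectrophotometer. Binding constants were calculated from the spectrophotometric titration data.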

r(CUG) repeat expansion = experiment: Binding affinity to CUG (5-GGUCGCUGCUGCACGAAAGUGCUGCUGCGACC-3) RNA (unknown origin) assessed as change in fluorescence intensity
[3] = test system: Rev responsive element (RRE) RNA; experiment: Binding affinity to HIV-1 RRE-IIB (5-GGUCUGGGCGCAGCGCAAGCUGACGGUACAGGCC-3) RNA assessed as change in fluorescence intensity; conditions: Human immunodeficiency virus 1
TAR RNA = experiment: Binding affinity to HIV-1 TAR (5-GGCAGAUCUGAGCCUGGGAGCUCUCUGCC-3) RNA assessed as change in fluorescence intensity; conditions: Human immunodeficiency virus 1
CAG repeat expansion [4] = experiment: Binding affinity to HTT exon 1 (CAG)51 repeat RNA (unknown origin) assessed as reduction in human MID1 binding to HTT exon 1 (CAG)51 repeat RNA by Western blot analysis; conditions: dose 1-100 µM; method in brief: as §1
CAG repeat expansion [5] = experiment: Binding affinity to CAG (5-GCAGCAGCUUCGGCAGCAGC-3) repeat RNA (unknown origin) assessed as hypochromic red shift by spectrophotometric analysis; method in brief: as §2
CAG repeat expansion [6] = experiment: Binding affinity to CAG (5-GCAGCAGCUUCGGCAGCAGC-3) repeat RNA (unknown origin) assessed as binding constant; method in brief: as §2

| Activity (CAG repeat expansion [1]) | Activity (CAG repeat expansion [2]) | Activity (r(CUG) repeat expansion) | Activity [3] | Activity (TAR RNA) | Activity (CAG repeat expansion [4]) | Activity (CAG repeat expansion [5]) | K (CAG repeat expansion [6]) | SMILES |
| --- | --- | --- | --- | --- | --- | --- | --- | --- |
| inactive | inactive | inactive | Active | Active |  |  |  | O=C1/C(=C/c2c3ccccc3cc3ccccc23)Oc2ccccc21 |
| Active |  | No effect | No effect | No effect | Dose-dependent-effect | Active | 1.4 10^5/M | CN(C)CCOc1ccc(/C=C2\Oc3cc(OCCN(C)C)ccc3C2=O)cc1 |
